Results reported in paper PMC4281931 (Anticancer research, 2013).

Target: PARP-1 (poly ADP-ribose polymerase) (Homo sapiens, UniProt P09874)
Experiment: PARP-1 chemiluminescent assay kit
Type: biochemical
Conditions: read-out: % (inhibition at 21.35 μM)
Outline: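 Human PARP-1 activity was measured with a chemiluminescent kit, run per the maker's protocol. PARP-1 incorporates biotinylated NAD into biotinyl-poly(ADP-ribose) on immobilized histone substrate. The biotinylated substrate was incubated with the test compound at several concentrations in assay buffer containing PARP-1 enzyme. The read-out was chemiluminescence.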

Sequence of PARP-1 (poly ADP-ribose polymerase) (P09874 2-1014): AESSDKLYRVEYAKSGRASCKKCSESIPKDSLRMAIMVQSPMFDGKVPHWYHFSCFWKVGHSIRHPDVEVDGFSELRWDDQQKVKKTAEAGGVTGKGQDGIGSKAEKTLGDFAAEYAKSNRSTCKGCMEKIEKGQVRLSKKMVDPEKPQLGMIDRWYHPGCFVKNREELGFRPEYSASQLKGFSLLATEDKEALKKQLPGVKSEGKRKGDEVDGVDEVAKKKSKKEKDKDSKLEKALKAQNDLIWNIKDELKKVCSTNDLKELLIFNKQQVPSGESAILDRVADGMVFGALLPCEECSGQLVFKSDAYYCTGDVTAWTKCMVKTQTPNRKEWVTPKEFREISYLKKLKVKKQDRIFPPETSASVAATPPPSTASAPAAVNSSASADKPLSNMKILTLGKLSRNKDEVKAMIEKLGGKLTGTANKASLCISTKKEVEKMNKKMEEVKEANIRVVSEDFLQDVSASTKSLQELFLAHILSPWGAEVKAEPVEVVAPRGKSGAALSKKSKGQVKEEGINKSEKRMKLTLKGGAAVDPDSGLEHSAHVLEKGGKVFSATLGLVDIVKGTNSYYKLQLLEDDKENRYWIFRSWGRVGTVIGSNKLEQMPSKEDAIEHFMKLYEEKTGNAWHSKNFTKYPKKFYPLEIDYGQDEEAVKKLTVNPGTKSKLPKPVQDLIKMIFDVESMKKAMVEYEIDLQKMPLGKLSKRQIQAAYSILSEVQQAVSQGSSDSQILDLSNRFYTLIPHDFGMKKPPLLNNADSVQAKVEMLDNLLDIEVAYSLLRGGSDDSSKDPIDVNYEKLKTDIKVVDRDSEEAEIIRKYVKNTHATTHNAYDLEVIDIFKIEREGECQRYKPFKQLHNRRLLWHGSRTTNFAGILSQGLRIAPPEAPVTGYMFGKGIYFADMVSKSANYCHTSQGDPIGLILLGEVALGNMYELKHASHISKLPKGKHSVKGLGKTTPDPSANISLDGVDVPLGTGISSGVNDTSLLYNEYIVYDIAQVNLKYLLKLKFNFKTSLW

inhibition at 21.35 µM: 96.2%
Compound: O=C1C[C@@H](c2ccccc2)Oc2c(Cc3ccccc3O)c(O)c(Cc3ccccc3O)c(O)c21 [dichamanetin]
